Data as given in ChEMBL document CHEMBL1151266, “Cytotoxic principles from the formosan milkweed, Asclepias curassavica” (J Nat Prod, 2005).
Converted amounts (≈) assume the structure as drawn.

Legend:
Type in all cases: functional, cell-based
A549 = assay: Cytotoxicity against human A549 cells after 3 days by MTT assay; details: A549, 72 h
Method in brief: (§1)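 Freshly trypsinized cells seeded at 5000-10 000 per well; test agents added from DMSO stock. After 3 days in culture, attached cells incubated with MTT (0.5 mg/mL, 1 h), then solubilized in DMSO; absorbance read at 550 nm. IC50 taken as concentration reducing cell growth by 50%.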

MDA-MB-231 = assay: Cytotoxicity against human MDA-MB-231 cells after 3 days by MTT assay; details: MDA-MB-231, 72 h; method in brief: as §1
MCF7 = assay: Cytotoxicity against human MCF7 cells after 3 days by MTT assay; details: MCF7, 72 h; method in brief: as §1
HepG2 = assay: Cytotoxicity against human HepG2 cells after 3 days by MTT assay; details: HepG2, 72 h
Method in brief: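 Freshly trypsinized cells seeded at 5000-10 000 per well; test agents added from DMSO stock. After 3 days in culture, attached cells incubated with MTT (0.5 mg/mL, 1 h), then solubilized in DMSO; absorbance read at 550 nm.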

KB = assay: Cytotoxicity against human KB cells

`C[C@@H]1C[C@H](O)[C@]2(O)O[C@@H]3C[C@@]4(C=O)[C@@H](CC[C@@H]5[C@@H]4CC[C@]4(C)[C@@H](C6=CC(=O)OC6)C[C@@H](O)[C@]54O)C[C@H]3O[C@@H]2O1` gave an IC50 (A549) of 0.1 µg/mL (≈ 0.182 µM), an IC50 (MDA-MB-231) of 0.98 µg/mL (≈ 1.79 µM) and an IC50 (MCF7) of 0.48 µg/mL (≈ 0.875 µM). It also gave an IC50 (HepG2) of 0.15 µg/mL (≈ 0.273 µM).

`CC(=O)O[C@@H]1C[C@]2(O)[C@@H]3CC[C@H]4C[C@H]5O[C@@H]6O[C@H](C)C[C@H](O)[C@]6(O)O[C@@H]5C[C@]4(C=O)[C@H]3CC[C@]2(C)[C@H]1C1=CC(=O)OC1` showed an IC50 (A549) of 0.11 µg/mL (≈ 0.186 µM), an IC50 (MDA-MB-231) of 0.49 µg/mL (≈ 0.83 µM) and an IC50 (MCF7) of 0.28 µg/mL (≈ 0.474 µM). For the same compound, the IC50 (HepG2) was 0.39 µg/mL (≈ 0.66 µM).

Work on `CC(=O)O[C@H]1C[C@@H](C)O[C@H]2O[C@@H]3C[C@@H]4CC[C@@H]5[C@H](CC[C@]6(C)[C@@H](C7=CC(=O)OC7)[C@H](OC(C)=O)C[C@]56O)[C@@]4(C=O)C[C@H]3O[C@]21O` yielded an IC50 (A549) of 0.02 µg/mL (≈ 0.0316 µM), an IC50 (MDA-MB-231) of 0.39 µg/mL (≈ 0.616 µM) and an IC50 (MCF7) of 0.17 µg/mL (≈ 0.269 µM). For the same compound, the IC50 (HepG2) was 0.13 µg/mL (≈ 0.205 µM).

Work on `CC(=O)O[C@H]1C[C@@H](C)O[C@H]2O[C@@H]3C[C@@H]4CC[C@@H]5[C@H](CC[C@]6(C)[C@@H](C7=CC(=O)OC7)[C@H](O)C[C@]56O)[C@@]4(C=O)C[C@H]3O[C@]21O` yielded an IC50 (A549) of 0.14 µg/mL (≈ 0.237 µM), an IC50 (MDA-MB-231) of 1.52 µg/mL (≈ 2.57 µM) and an IC50 (MCF7) of 1 µg/mL (≈ 1.69 µM). For the same compound, the IC50 (HepG2) was 0.51 µg/mL (≈ 0.863 µM).

`C[C@@H]1C[C@@H](O)[C@]2(O)O[C@@H]3C[C@@]4(C=O)[C@@H](CC[C@@H]5[C@@H]4CC[C@]4(C)[C@@H](C6=CC(=O)OC6)C[C@@H](O)[C@]54O)C[C@H]3O[C@@H]2O1` gave an IC50 (A549) of 0.07 µg/mL (≈ 0.128 µM), an IC50 (MDA-MB-231) of 0.45 µg/mL (≈ 0.82 µM) and an IC50 (MCF7) of 0.38 µg/mL (≈ 0.693 µM). The IC50 (HepG2) was 0.16 µg/mL (≈ 0.292 µM).

In the case of `CC(=O)O[C@H]1C[C@@H](C)O[C@H]2O[C@@H]3C[C@@H]4CC[C@@H]5[C@H](CC[C@]6(C)[C@@H](C7=CC(=O)OC7)CC[C@]56O)[C@@]4(C=O)C[C@H]3O[C@]21O` [ASCLEPIN], the IC50 (A549) is reported as 0.01 µg/mL (≈ 0.0174 µM), the IC50 (MDA-MB-231) is reported as 0.06 µg/mL (≈ 0.104 µM) and the IC50 (MCF7) is reported as 0.02 µg/mL (≈ 0.0348 µM). The IC50 (HepG2) was 0.05 µg/mL (≈ 0.087 µM).

With `C[C@@H]1C[C@@H](O)[C@]2(O)O[C@@H]3C[C@@]4(C=O)[C@@H](CC[C@@H]5[C@@H]4CC[C@]4(C)[C@@H](C6=CC(=O)OC6)CC[C@]54O)C[C@H]3O[C@@H]2O1` [CALACTIN] the IC50 (A549) was 0.0029 µg/mL (≈ 0.00544 µM), the IC50 (MDA-MB-231) was 0.03 µg/mL (≈ 0.0563 µM) and the IC50 (MCF7) was 0.01 µg/mL (≈ 0.0188 µM). The IC50 (HepG2) was 0.02 µg/mL (≈ 0.0375 µM).

With `C[C@@H]1C[C@H](O)[C@]2(O)O[C@@H]3C[C@@]4(C=O)[C@@H](CC[C@@H]5[C@@H]4CC[C@]4(C)[C@@H](C6=CC(=O)OC6)CC[C@]54O)C[C@H]3O[C@@H]2O1` [CALOTROPIN] the IC50 (A549) was 0.02 µg/mL (≈ 0.0375 µM), the IC50 (MDA-MB-231) was 0.16 µg/mL (≈ 0.3 µM) and the IC50 (MCF7) was 0.08 µg/mL (≈ 0.15 µM). For the same compound, the IC50 (HepG2) was 0.11 µg/mL (≈ 0.207 µM) and the IC50 (KB) was 0.015 µg/mL (≈ 0.0282 µM).

`C[C@]12CC[C@H](O)C[C@H]1CC[C@@H]1[C@@H]2CC[C@]2(C)[C@@H](C3=CC(=O)OC3)CC[C@]12O` [DIGITOXIGENIN] gave an IC50 (A549) of 0.24 µg/mL (≈ 0.641 µM), an IC50 (MDA-MB-231) of 1.9 µg/mL (≈ 5.07 µM) and an IC50 (MCF7) of 1.69 µg/mL (≈ 4.51 µM). The IC50 (HepG2) was 0.12 µg/mL (≈ 0.32 µM).

`COc1cccc2c1C(=O)c1c(O)c3c(c(O)c1C2=O)C[C@@](O)(C(=O)CO)C[C@@H]3O[C@H]1C[C@H](N)[C@H](O)[C@H](C)O1` [DOXORUBICIN] showed an IC50 (A549) of 0.79 µg/mL (≈ 1.45 µM) and an IC50 (MCF7) of 0.56 µg/mL (≈ 1.03 µM).

With `C[C@@H]1CC(=O)[C@]2(O)O[C@@H]3C[C@@]4(C=O)[C@@H](CC[C@@H]5[C@@H]4CC[C@]4(C)[C@@H](C6=CC(=O)OC6)CC[C@]54O)C[C@H]3O[C@@H]2O1` [USCHARIDIN] the IC50 (A549) was 0.01 µg/mL (≈ 0.0188 µM), the IC50 (MDA-MB-231) was 0.09 µg/mL (≈ 0.17 µM) and the IC50 (MCF7) was 0.04 µg/mL (≈ 0.0754 µM). For the same compound, the IC50 (HepG2) was 0.04 µg/mL (≈ 0.0754 µM).

With `C[C@@H]1C[C@@]2(N=CCS2)[C@]2(O)O[C@@H]3C[C@@]4(C=O)[C@@H](CC[C@@H]5[C@@H]4CC[C@]4(C)[C@@H](C6=CC(=O)OC6)CC[C@]54O)C[C@H]3O[C@@H]2O1` [USCHARIN] the IC50 (A549) was 0.01 µg/mL (≈ 0.017 µM), the IC50 (MDA-MB-231) was 0.1 µg/mL (≈ 0.17 µM) and the IC50 (MCF7) was 0.04 µg/mL (≈ 0.0681 µM). It also gave an IC50 (HepG2) of 1.1 µg/mL (≈ 1.87 µM).
